Legend:
[1] = fT>MIC in Pseudomonas aeruginosa OC 4354 infected sc dosed SKH1 mouse administered in 24 hrs dosing interval; assay type: functional
How it was run: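 Plasma levels came from female hairless SKH1 mice given single s.c. doses at the nape 24 h after flank s.c. infection with Cytodex beads. S. aureus work used immunocompetent mice. P. aeruginosa work used mice made neutropenic with cyclophosphamide i.p., 150 mg/kg at day −5 and 100 mg/kg at day −1. Drug assayed by HPLC with diode-array detection. Noncompartmental analysis.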

Pseudomonas aeruginosa [2] = assay: Antimicrobial activity against Pseudomonas aeruginosa OC 4354 infected in immunocompromized SKH1 mouse assessed as lesion volume at 25 mg/kg/day, sc measured after 48 hrs postinfection (reference value: 2195 mm3); assay type: functional; settings: route subcutaneous
Pseudomonas aeruginosa [3] = assay: Antimicrobial activity against Pseudomonas aeruginosa OC 4354 infected in immunocompromized SKH1 mouse assessed as log change in bacterial colony forming unit at 100 mg/kg/day, sc; assay type: functional; settings: route subcutaneous
How it was run: (§1)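 Female SKH1 hairless mice made neutropenic with ip cyclophosphamide (150 mg/kg 5 days and 100 mg/kg 1 day before infection). 0.2 ml s.c. Cytodex bead (0.1% vol/vol) inoculum in BHI: OC 4351 left flank, OC 4354 right flank. Drug s.c. at 1, 3, 25, 27 h postinfection. Killed at 48 h; skin homogenised in saline, plated on TSA 18 h 37°C; Δlog CFU/g versus inoculum. 5 mice/dose, run twice.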

Pseudomonas aeruginosa [4] = assay: Antimicrobial activity against Pseudomonas aeruginosa OC 4351 infected in immunocompromized SKH1 mouse assessed as log change in bacterial colony forming unit at 100 mg/kg/day, sc; assay type: functional; settings: route subcutaneous; how it was run: as §1
Pseudomonas aeruginosa [5] = assay: Antimicrobial activity against Pseudomonas aeruginosa OC 4354 infected in immunocompromized SKH1 mouse assessed as lesion volume at 1.6 mg/kg/day, sc measured after 48 hrs postinfection (reference value: 2195 mm3); assay type: functional; settings: route subcutaneous
Pseudomonas aeruginosa [6] = assay: Antimicrobial activity against Pseudomonas aeruginosa OC 4351 assessed as inhibition of growth by broth microdilution method; assay type: functional
Pseudomonas aeruginosa [7] = assay: Antimicrobial activity against Pseudomonas aeruginosa OC 4351 infected in immunocompromized SKH1 mouse assessed as log change in bacterial colony forming unit at 1.6 mg/kg/day, sc; assay type: functional; settings: route subcutaneous; how it was run: as §1
Pseudomonas aeruginosa [8] = assay: Antimicrobial activity against Pseudomonas aeruginosa OC 4354 infected in immunocompromized SKH1 mouse assessed as lesion volume at 100 mg/kg/day, sc measured after 48 hrs postinfection (reference value: 2195 mm3); assay type: functional; settings: route subcutaneous
Pseudomonas aeruginosa [9] = assay: Antimicrobial activity against Pseudomonas aeruginosa OC 4354 infected in immunocompromized SKH1 mouse assessed as log change in bacterial colony forming unit at 25 mg/kg/day, sc; assay type: functional; settings: route subcutaneous; how it was run: as §1
[10] = fT>MIC in Pseudomonas aeruginosa OC 4351 infected sc dosed SKH1 mouse administered in 24 hrs dosing interval; assay type: functional
Plasma [11] = assay: fAUC (0-infinity) in immunocompromized SKH1 mouse plasma at 50 mg/kg, sc; assay type: ADME, organism-based; design: dose 50 mg/kg, route subcutaneous; settings: in vivo
How it was run: (§2)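 Female SKH1 hairless mice, immunocompetent or cyclophosphamide-neutropenic, infected s.c. with MRSA OC 8525 or P. aeruginosa OC 4354 on the Cytodex beads (left flank), sterile beads on the right. Single dose 24 h later: s.c. at the nape, or linezolid 50 mg/kg oral. Plasma and skin (DMSO homogenate) sampled over time, HPLC with diode array.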

[12] = Tmax in immunocompromized SKH1 mouse plasma at 12.5 mg/kg, sc; assay type: ADME, organism-based; design: dose 12.5 mg/kg, route subcutaneous; how it was run: as §2
[13] = Half life in immunocompromized SKH1 mouse plasma at 12.5 mg/kg, sc; assay type: ADME, organism-based; design: dose 12.5 mg/kg, route subcutaneous; how it was run: as §2
[14] = Half life in immunocompromized SKH1 mouse plasma at 50 mg/kg, sc; assay type: ADME, organism-based; design: dose 50 mg/kg, route subcutaneous
Plasma [15] = assay: fCmax in immunocompromized SKH1 mouse plasma at 50 mg/kg, sc; assay type: ADME, organism-based; design: dose 50 mg/kg, route subcutaneous; settings: in vivo; how it was run: as §2
[16] = Tmax in immunocompromized SKH1 mouse plasma at 50 mg/kg, sc; assay type: ADME, organism-based; design: dose 50 mg/kg, route subcutaneous; how it was run: as §2
Pseudomonas aeruginosa [17] = assay: Antimicrobial activity against Pseudomonas aeruginosa OC 4354 infected in immunocompromized SKH1 mouse assessed as log change in bacterial colony forming unit at 6.2 mg/kg/day, sc; assay type: functional; settings: route subcutaneous; how it was run: as §1
Pseudomonas aeruginosa [18] = assay: Antimicrobial activity against Pseudomonas aeruginosa OC 4351 infected in immunocompromized SKH1 mouse assessed as log change in bacterial colony forming unit at 25 mg/kg/day, sc; assay type: functional; settings: route subcutaneous; how it was run: as §1
Pseudomonas aeruginosa [19] = assay: Antimicrobial activity against Pseudomonas aeruginosa OC 4354 infected in immunocompromized SKH1 mouse assessed as lesion volume at 6.2 mg/kg/day, sc measured after 48 hrs postinfection (reference value: 2195 mm3); assay type: functional; settings: route subcutaneous
Pseudomonas aeruginosa [20] = assay: Antimicrobial activity against Pseudomonas aeruginosa OC 4354 infected in immunocompromized SKH1 mouse assessed as log change in bacterial colony forming unit at 1.6 mg/kg/day, sc; assay type: functional; settings: route subcutaneous; how it was run: as §1
[21] = fT>MIC in Pseudomonas aeruginosa OC 4354 infected sc dosed SKH1 mouse at 50 mg/kg, sc administered twice at 1 and 3 hrs after infection; assay type: functional; settings: route subcutaneous
Plasma [22] = assay: fAUC (0-infinity) in immunocompromized SKH1 mouse plasma at 12.5 mg/kg, sc; assay type: ADME, organism-based; design: dose 12.5 mg/kg, route subcutaneous; settings: in vivo; how it was run: as §2
Pseudomonas aeruginosa [23] = assay: Antimicrobial activity against Pseudomonas aeruginosa OC 4351 infected in immunocompromized SKH1 mouse assessed as lesion volume at 100 mg/kg/day, sc measured after 48 hrs postinfection (reference value: 2234 mm3); assay type: functional; settings: route subcutaneous
Pseudomonas aeruginosa [24] = assay: Antimicrobial activity against Pseudomonas aeruginosa OC 4351 infected in immunocompromized SKH1 mouse assessed as lesion volume at 25 mg/kg/day, sc measured after 48 hrs postinfection (reference value: 2234 mm3); assay type: functional; settings: route subcutaneous
Pseudomonas aeruginosa [25] = assay: Antimicrobial activity against Pseudomonas aeruginosa OC 4351 infected in immunocompromized SKH1 mouse assessed as log change in bacterial colony forming units at 25 mg/kg/day, sc; assay type: functional; settings: route subcutaneous; how it was run: as §1
Pseudomonas aeruginosa [26] = assay: Antimicrobial activity against Pseudomonas aeruginosa OC 4354 assessed as inhibition of growth by broth microdilution method; assay type: functional
[27] = fT>MIC in Pseudomonas aeruginosa OC 4351 infected sc dosed SKH1 mouse at 50 mg/kg, sc administered twice at 1 and 3 hrs after infection; assay type: functional; settings: route subcutaneous
Plasma [28] = assay: fCmax in immunocompromized SKH1 mouse plasma at 12.5 mg/kg, sc; assay type: ADME, organism-based; design: dose 12.5 mg/kg, route subcutaneous; settings: in vivo; how it was run: as §2
Pseudomonas aeruginosa [29] = assay: Antimicrobial activity against Pseudomonas aeruginosa OC 4351 infected in immunocompromized SKH1 mouse assessed as lesion volume at 1.6 mg/kg/day, sc measured after 48 hrs postinfection (reference value: 2234 mm3); assay type: functional; settings: route subcutaneous
Pseudomonas aeruginosa [30] = assay: Antimicrobial activity against Pseudomonas aeruginosa OC 4351 infected in immunocompromized SKH1 mouse assessed as lesion volume at 6.2 mg/kg/day, sc measured after 48 hrs postinfection (reference value: 2234 mm3); assay type: functional; settings: route subcutaneous
[31] = Ratio of fAUC to MIC in Staphylococcus aureus OC 4172 infected sc dosed SKH1 mouse; assay type: functional
How it was run: (§3)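 Free-drug plasma AUC, converted from μg·min/ml to μg·h/ml, divided by the MIC of the infecting S. aureus strain.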

Staphylococcus aureus [32] = assay: Antimicrobial activity against methicillin-resistant Staphylococcus aureus OC 8525 infected immunocompetent SKH1 mouse assessed as lesion volume at 25 mg/kg/day, sc measured after 48 hrs postinfection (reference value: 1535 mm3); settings: route subcutaneous
Staphylococcus aureus [33] = assay: Antimicrobial activity against methicillin-susceptible Staphylococcus aureus Smith OC 4172 infected immunocompetent SKH1 mouse assessed as lesion volume at 1.6 mg/kg/day, sc measured after 48 hrs postinfection (reference value: 1181 mm3); settings: route subcutaneous
[34] = Protein binding in mouse plasma; assay type: ADME, cell-free; settings: read-out: PPB (converted)
Plasma [35] = assay: fAUC (0-infinity) in immunocompetent SKH1 mouse plasma at 50 mg/kg, sc; assay type: ADME, organism-based; design: dose 50 mg/kg, route subcutaneous; settings: in vivo; how it was run: as §2
Staphylococcus aureus [36] = assay: Antimicrobial activity against methicillin-resistant Staphylococcus aureus OC 8525 infected immunocompetent SKH1 mouse assessed as lesion volume at 6.2 mg/kg/day, sc measured after 48 hrs postinfection (reference value: 1535 mm3); settings: route subcutaneous
[37] = Ratio of fAUC to MIC in Staphylococcus aureus OC 8525 infected sc dosed SKH1 mouse; assay type: functional; how it was run: as §3
Staphylococcus aureus [38] = assay: Antimicrobial activity against methicillin-susceptible Staphylococcus aureus Smith OC 4172 infected immunocompetent SKH1 mouse assessed as lesion volume at 100 mg/kg/day, sc measured after 48 hrs postinfection (reference value: 1181 mm3); settings: route subcutaneous
[39] = Tmax in immunocompetent SKH1 mouse plasma at 50 mg/kg, sc; assay type: ADME, organism-based; design: dose 50 mg/kg, route subcutaneous; how it was run: as §2
Staphylococcus aureus [40] = assay: Antimicrobial activity against methicillin-resistant Staphylococcus aureus OC 8525 infected immunocompetent SKH1 mouse assessed as lesion volume at 1.6 mg/kg/day, sc measured after 48 hrs postinfection (reference value: 1535 mm3); settings: route subcutaneous
Staphylococcus aureus [41] = assay: Antimicrobial activity against methicillin-resistant Staphylococcus aureus OC 8525 infected immunocompetent SKH1 mouse assessed as lesion volume at 100 mg/kg/day, sc measured after 48 hrs postinfection (reference value: 1535 mm3); settings: route subcutaneous
Staphylococcus aureus [42] = assay: Antimicrobial activity against methicillin-susceptible Staphylococcus aureus Smith OC 4172 infected immunocompetent SKH1 mouse assessed as lesion volume at 25 mg/kg/day, sc measured after 48 hrs postinfection (reference value: 1181 mm3); settings: route subcutaneous
Staphylococcus aureus [43] = assay: Antimicrobial activity against methicillin-susceptible Staphylococcus aureus Smith OC 4172 infected immunocompetent SKH1 mouse assessed as lesion volume at 6.2 mg/kg/day, sc measured after 48 hrs postinfection (reference value: 1181 mm3); settings: route subcutaneous
Plasma [44] = assay: fCmax in immunocompetent SKH1 mouse plasma at 50 mg/kg, sc; assay type: ADME, organism-based; design: dose 50 mg/kg, route subcutaneous; settings: in vivo; how it was run: as §2
[45] = Half life in immunocompetent SKH1 mouse plasma at 50 mg/kg, sc; assay type: ADME, organism-based; design: dose 50 mg/kg, route subcutaneous

Q: Which results are given for C[C@@H](O)[C@H]1C(=O)N2C(C(=O)O)=C(S[C@@H]3CN[C@H](C(=O)N(C)C)C3)[C@H](C)[C@H]12 [MEROPENEM]?
A: fT>MIC [1]: 8%; Activity (Pseudomonas aeruginosa [2]): 926 mm3; deltalog10CFU (Pseudomonas aeruginosa [3]): -1.1; deltalog10CFU (Pseudomonas aeruginosa [4]): -1; Activity (Pseudomonas aeruginosa [5]): 1316 mm3; MIC (Pseudomonas aeruginosa [6]): 0.12 µg/mL; deltalog10CFU (Pseudomonas aeruginosa [7]): 0.2; Activity (Pseudomonas aeruginosa [8]): 810 mm3; deltalog10CFU (Pseudomonas aeruginosa [9]): -1.1; fT>MIC [10]: 8.5%; fAUC (Plasma [11]): 1837 µg·min/mL; Tmax [12]: 7.5 min; half-life [13]: 13.6 min; half-life [14]: 8.6 min; fCmax (Plasma [15]): 72 µg/mL; Tmax [16]: 7.5 min; deltalog10CFU (Pseudomonas aeruginosa [17]): 0.5; deltalog10CFU (Pseudomonas aeruginosa [18]): 0.2; Activity (Pseudomonas aeruginosa [19]): 1030 mm3; deltalog10CFU (Pseudomonas aeruginosa [20]): 0.7; fT>MIC [21]: 1.9 h; fAUC (Plasma [22]): 268 µg·min/mL; Activity (Pseudomonas aeruginosa [23]): 602 mm3; Activity (Pseudomonas aeruginosa [24]): 862 mm3; deltalog10CFU (Pseudomonas aeruginosa [25]): -0.9; MIC (Pseudomonas aeruginosa [26]): 0.5 µg/mL; fT>MIC [27]: 2 h; fCmax (Plasma [28]): 11 µg/mL; Activity (Pseudomonas aeruginosa [29]): 1190 mm3; Activity (Pseudomonas aeruginosa [30]): 992 mm3

Q: Which fAUC/MIC [31] does the source give for CN[C@H](CC(C)C)C(=O)N[C@H]1C(=O)N[C@@H](CC(N)=O)C(=O)N[C@H]2C(=O)N[C@H]3C(=O)N[C@H](C(=O)N[C@H](C(=O)O)c4cc(O)cc(O)c4-c4cc3ccc4O)[C@H](O)c3ccc(c(Cl)c3)Oc3cc2cc(c3O[C@@H]2O[C@H](CO)[C@@H](O)[C@H](O)[C@H]2O[C@H]2C[C@](C)(N)[C@H](O)[C@H](C)O2)Oc2ccc(cc2Cl)[C@H]1O [VANCOMYCIN] here?
A: 2070

Q: And the Activity (Staphylococcus aureus [32])?
A: 927 mm3

Q: What about the Activity (Staphylococcus aureus [33]) of the same molecule?
A: 1386 mm3

Q: And the fraction unbound [34]?
A: 0.75

Q: What about the fAUC (Plasma [35]) of the same molecule?
A: 2070 µg·min/mL

Q: And the Activity (Staphylococcus aureus [36])?
A: 1392 mm3

Q: And the fAUC/MIC [37]?
A: 2070

Q: What about the Activity (Staphylococcus aureus [38]) of the same molecule?
A: 437 mm3

Q: What about the Tmax [39] of the same molecule?
A: 10 min

Q: What about the Activity (Staphylococcus aureus [40]) of the same molecule?
A: 1637 mm3

Q: And the Activity (Staphylococcus aureus [41])?
A: 606 mm3

Q: What about the Activity (Staphylococcus aureus [42]) of the same molecule?
A: 916 mm3

Q: And the Activity (Staphylococcus aureus [43])?
A: 1211 mm3

Q: What about the fCmax (Plasma [44]) of the same molecule?
A: 40 µg/mL

Q: What about the half-life [45] of the same molecule?
A: 22 min
